# Screening results from PubChem BioAssay.
# In the library only some 1.9% were active in any assay of this set; here they are far more common.
# Rce1 inhib: inhibitors of yeast Ras-converting enzyme; Q03530; 0.27% of 290,000 active; calls only; yeast membranes, quenched prenylated peptide cleavage fluorescence;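 active = fall in fluorescence gain of 50% or more versus controls, with final raw signal at or below 3038400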;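 also: plate controls were neutral control wells for no effect and wells lacking membranes for full effect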
# UCH37 DUB inh: blocks the human deubiquitinase UCH37 | purified proteasome/UCH37, Ub-AMC cleavage fluorescence | Q9Y5K5 | inhibition, % (no concentration beside the values) | 0.33% of 330,000 active | AID 588478;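 active = mean inhibition over replicate wells above about 20%, limit read from the data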;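 also: 0% = compound-free wells with enzyme and 100% = wells lacking proteasome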
#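 Assay system: Proteasome-bound UCH37. Buffer or medium: pH 7.4 Tris-HCl (50 mM) with ovalbumin, ATP-MgCl2, DTT. Incubation: 30 min preincubation with enzyme, 25 min cleavage at room temperature. Measured by: fluorescence, ex 355 nm, em 460 nm. Read-out basis: percent inhibition. Control set: wells without proteasome as full block, compound-free enzyme plus substrate as uninhibited.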
# CR mimetic SO: lowers age-related superoxide in aged yeast cells. S. cerevisiae aged cells, superoxide DHE fluorescence; active compounds read low. superoxide response (% of plate mean), % at 10 µM. 0.18% of 330,000 active. AID 2690;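 active = superoxide response under a set limit, about three screen SD below normal, cut at about 65% in these data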;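 also: yeast aged for seven days with compound at 30 °C before DHE staining; 100% = average MFI of all compound-treated wells on the plate with controls excluded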
# MIN6 prolif: inducers of beta-cell replication in MIN6 cells; MIN6 cells proliferation, ATPlite luminescence, 48 h; cells starved in 0.2% serum; 100% = growth in 10% serum; proliferation, % at 10 µM; 0.29% of 330,000 active;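 active = compounds whose signal lies at least 3.5 SD above the mean of all wells on their plate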;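 also: 0% = DMSO-treated cells in low-serum medium and 100% = 10% serum control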
# Rev-erbA mod: modulators of human Rev-erb alpha DNA binding; P20393; activity, % at 10 µM; Rev-erbα–FITC-DNA binding, fluorescence polarization, 90 min; 0.79% of 370,000 active;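 active = activity above about 14%, limit read from the data; passing the limit was not always enough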;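 also: 0% = DMSO wells with 35 nM protein and 100% = DMSO wells with 750 nM protein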
# Target sequence (P20393 whole entry, looked up): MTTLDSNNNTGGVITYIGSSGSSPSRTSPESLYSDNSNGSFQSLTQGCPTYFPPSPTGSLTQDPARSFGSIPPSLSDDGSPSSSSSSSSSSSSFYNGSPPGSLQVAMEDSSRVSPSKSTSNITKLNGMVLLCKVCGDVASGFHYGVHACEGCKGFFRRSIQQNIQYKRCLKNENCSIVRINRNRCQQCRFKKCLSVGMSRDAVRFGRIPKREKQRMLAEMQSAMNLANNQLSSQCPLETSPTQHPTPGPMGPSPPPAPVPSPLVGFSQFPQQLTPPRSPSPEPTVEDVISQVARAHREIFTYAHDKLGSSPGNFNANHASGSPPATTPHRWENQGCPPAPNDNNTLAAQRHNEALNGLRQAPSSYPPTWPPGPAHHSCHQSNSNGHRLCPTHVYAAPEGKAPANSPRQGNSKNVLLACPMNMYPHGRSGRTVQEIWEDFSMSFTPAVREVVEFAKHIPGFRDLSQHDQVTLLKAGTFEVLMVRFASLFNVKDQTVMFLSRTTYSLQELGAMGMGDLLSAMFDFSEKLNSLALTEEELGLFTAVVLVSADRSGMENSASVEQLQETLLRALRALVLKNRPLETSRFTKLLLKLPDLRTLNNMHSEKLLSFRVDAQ
# PG9 Ab binder: binds the HIV-1 gp120 antibody PG9. TR-FRET gp120-PG9 antibody binding. inhibition, % at 6.7 µM. 0.43% of 360,000 active. AID 624416; in the data active = inhibition above about 8.5%
# PG9 binder conf: PG9 antibody binding, confirmed; shares compounds with PG9 Ab binder; TR-FRET PG9 antibody binding, biochemical; inhibition, % at 6.7 µM; 90% of 1,500 active; in the data active = inhibition above about 9%
# PGV04 Ab binding: binds control antibody PGV04 in PG9 binder counter-screen; shares compounds with PG9 Ab binder; TR-FRET PGV04 antibody-gp120 binding, biochemical; inhibition, % at 6.7 µM; 95% of 1,500 active; in the data active = inhibition above about 9.5%
# Active calls of the source: *; i = inactive; . = no result given.
SMILES,Rce1 inhib,UCH37 DUB inh,CR mimetic SO,MIN6 prolif,Rev-erbA mod,PG9 Ab binder,PG9 binder conf,PGV04 Ab binding
COc1cc2ccccc2cc1C(=O)N(CCN(C)C)c1nc2c(OC)ccc(OC)c2s1,i,6,106,-8,-4,2,.,.
Cc1cc(C)c2nc(-c3ccccn3)cc(C(=O)NCCc3ccc(S(N)(=O)=O)cc3)c2c1,i,-112,99,-4,8,30*,23*,40*
COc1ccc(OC)c(NC(=O)CSc2nncc3ccccc23)c1,i,4,94,-4,2,13*,8,10*
Cc1ccc2nc(SCC(=O)NCc3ccco3)c(C#N)cc2c1,i,-2,102,-2,-3,13*,11*,18*
COc1ccc(N(C(=O)c2snc(C(N)=O)c2N)C(C(=O)NC2CCCC2)c2ccc(F)cc2)c(OC)c1 (stereo not given),i,-119,98,-3,2,-1,.,.
CCOc1cccc2cc(C(=O)NC(C)c3ccccc3)c(=N)oc12 (stereo not given),i,-2,97,-1,1,9.0*,9.2*,15*
Cc1cccc2cc(CN(Cc3ccco3)C(=O)c3ccncc3)c(=O)[nH]c12,i,3,94,0,-1,9.3*,8,10*
COc1cc(C=NNC(=O)c2c(-c3ccccc3)noc2C)cc(OC)c1OC,.,5,.,.,.,.,.,.
CCN1C(=O)C2(C(C(=O)c3cc4ccccc4o3)=C(O)C(=O)N2CCCN2CCOCC2)c2ccccc21 (stereo not given),i,11,112,-2,-4,36*,45*,55*
Cc1ccc(Cn2cc(S(=O)(=O)c3ccc(Cl)cc3)c(=O)c3cc(F)ccc32)cc1,i,.,106,-3,0,8.7*,12*,21*
CCCC(=O)Nc1nc(C)c(C(C)=O)s1,i,2,75,-3,-6,32*,36*,49*
Cc1cc(NN=Cc2ccc(O)cc2O)nc(-n2nc(C)cc2C)n1,.,0,.,.,.,.,.,.
O=C(O)c1ccc2c(c1)C(=O)N(c1cccc(C(=O)/C=C/c3ccccc3)c1)C2=O,i,6,113,-1,0,1,.,.
N#Cc1ccsc1NC(=O)COC(=O)c1ccc(Br)o1,.,-1,117,-2,-1,-2,.,.
Nc1nc2c(-c3ccc(Br)cc3)nnn2c2ccccc12,i,-167,98,-4,5,11*,13*,30*
Cc1ccc(-c2nnc(SCC(=O)Nc3ccc(-c4nc5ccc(C)cc5s4)cc3)n2Cc2ccco2)cc1,.,.,.,.,-1,.,.,.
COc1ccc2c(C)cc(=S)[nH]c2c1,i,6,.,1,-3,19*,8.6*,9.5*
Cc1ccc(S(=O)(=O)CCC(=O)N(CCCN2CCOCC2)c2nc3ccccc3s2)cc1,i,5,99,-7,5,9.6*,7,11*
CC(C)(C)OC(=O)N[C@@H](C(=O)OC(C)(C)C)c1ccccc1,.,3,86,4,-2,1,.,.
Cc1cccc(NC(=O)c2cnn3ccccc23)c1C,i,1,96,-3,-3,11*,1,4
COc1ccc(CC(=O)Nc2ccc(N3CCN(c4ccc(OC)cc4)CC3)c(C#N)c2)cc1,i,-17,102,-1,8,9.1*,18*,24*
CCOC(=O)Cn1c(=S)[nH]c2c(oc3ccc(Cl)cc32)c1=O,i,3,119,-2,8,16*,7,9.4*
CCOC(=O)c1cc2sccc2n1CC(=O)Nc1ccc(OC)cc1,.,7,101,-3,7,12*,16*,31*
CC1=CC(=C(C#N)C#N)C=C(C)N1CCN1CCN(C(=O)Nc2cccc(Cl)c2)CC1,i,-38,145,0,15,12*,17*,26*
CCOc1cc(C=NNC(N)=O)cc(Br)c1OCc1ccccc1,.,3,.,.,.,.,.,.
SMILES,Rce1 inhib,UCH37 DUB inh,CR mimetic SO,MIN6 prolif,Rev-erbA mod,PG9 Ab binder,PG9 binder conf,PGV04 Ab binding
O=C(O)Cn1c2c(c3ccccc31)CSc1ccc(Cl)cc1-2,i,3,94,.,9,17*,10*,14*
CCOC(=O)c1sc2nccc(N(C)C)c2c1N=CNOCc1c(F)cccc1Cl,i,-18,91,-4,1,10*,18*,25*
Cc1ccc(S(=O)(=O)c2cn(CC(=O)Nc3ccccc3)c3ccc(F)cc3c2=O)cc1,i,.,106,-4,-8,14*,17*,25*
COc1ccc(-c2cn3nc(SCC(=O)NC4CCCCC4)ccc3n2)cc1,i,.,96,-5,-2,33*,62*,75*
CC(=NNc1cc(C(F)(F)F)ccc1Cl)c1ccncc1,.,5,.,.,.,.,.,.
S=c1[nH]nc(COc2ccccc2)n1N=Cc1cccnc1,.,0,.,.,.,.,.,.
COc1cc(C=NNc2ccccc2[N+](=O)[O-])cc(OC)c1O,.,6,.,.,.,.,.,.
CN(C)C1(CNC(=O)CC(NC(=O)c2ccccc2Cl)c2ccccc2)CCCCC1 (stereo not given),i,2,112,2,9,17*,8.9*,9.6*
CCc1nc(SCC(=O)NC2CC2)c2c(C)c(C)sc2n1,i,6,89,2,7,-1,.,.
COc1cc(C=NNc2ccccc2C(F)(F)F)ccc1O,.,3,.,.,.,.,.,.
N#CC(=NNc1ccccc1F)c1nc(-c2ccccc2)cs1,.,-2,.,.,.,.,.,.
COc1ccc(Cn2c(C)nc3c(c(=O)c4ccccc4n3C)c2=O)cc1,i,6,92,2,4,-2,.,.
COc1ccccc1CCNC(=O)c1cc(-c2ccccn2)nc2ccccc12,.,1,.,2,12,27*,22*,32*
CC(=O)c1ccc(OCCCC(=O)Nc2nnc(C3CC3)s2)cc1,.,0,83,1,-1,8.7*,18*,25*
CCOc1ccc(NC(=O)CC(C)=NNC(=O)COc2ccc(Br)cc2C)cc1,.,8,.,.,.,.,.,.
COc1cccc(C2C(C(=O)c3cc4ccccc4o3)=C(O)C(=O)N2CCN2CCOCC2)c1 (stereo not given),i,6,114,0,-2,15*,31*,54*
COc1ccc(C(=O)Nc2ccc(Oc3ncnc4sc(-c5ccccc5)cc34)cc2)cc1OC,i,-42,94,0,20,-1,.,.
O=C1CC(c2ccc(F)cc2)Cc2nc(NCc3ccco3)ncc21 (stereo not given),i,2,88,0,6,9.4*,18*,23*
COc1ccc(CC(C)=NNC(=O)c2cn(C)c3ccccc23)cc1OC,.,2,.,.,.,.,.,.
COc1cc2c(cc1NC(=O)CCCN1C(=O)CCC1=O)oc1ccccc12,i,3,97,1,-6,1,.,.
CN1CCN(c2ccccc2/C=N/NC(=O)c2cccnc2)CC1,.,.,96,-1,2,-1,.,.
O=C(Nc1nc(-c2ccccc2)nc2ccccc12)c1ccc(F)cc1,.,-33,84,-4,2,11*,16*,27*
COc1cccc(COc2nc3c(c(=O)n(C)c(=O)n3C)n2C)c1,i,4,97,2,-2,2,.,.
